Consider eight compounds from ChEMBL document CHEMBL1131617 (J Med Chem, 1998).

The target in one test is D(2) dopamine receptor (Rattus norvegicus, UniProt P61169). Kind of test: relative affinity against Dopamine receptor D2 in striatum using [3H]YM-09151-2 as radioligand. It counts as tissue-based. Summed up:
(§1)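 Radioligand competition binding was run per earlier published conditions. Inhibition was screened at 100 nM and 10 µM. Incubated tubes were filtered through glass-fibre filters on a vacuum manifold. Nonspecific binding was counts bound in the presence of a saturating concentration of an established competing ligand. Reference drugs were run in parallel as positive controls.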

The target of test [1] is Sodium-dependent dopamine transporter (Rattus norvegicus, UniProt P23977). Kind of test: relative affinity against dopamine transporter using WIN-35428 as radioligand. Summed up: as §1
The target of the next test is D(3) dopamine receptor (Rattus norvegicus, UniProt P19020). Kind of test: relative affinity against Dopamine receptor D3 in ventral striatum using [3H](+)-7-OH-DPAT as radioligand. The test is classed as tissue-based. In short, it runs like this:
as §1

In a further test the target is Glutamate NMDA receptor. In words: relative affinity against N-methyl-D-aspartate glutamate receptor in caudate using [3H](+)-MK-801 as radioligand. It counts as protein-complex assay. In short, it runs like this: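 Tubes incubated under the specified conditions, then filtered on glass-fibre filters and counted. Nonspecific binding taken as cpm bound with a saturating concentration of an established competing ligand. Reference drugs run in parallel as positive controls.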

Test [2] addresses Kappa-type opioid receptor (Rattus norvegicus, UniProt P34975). In words: relative affinity against Opioid receptor kappa 1 in insular Ctx using [3H]U-69593 as radioligand.
The target in test [3] is Sodium-dependent serotonin transporter (Rattus norvegicus, UniProt P31652). In words: relative affinity against serotonin transporter using RTI-55 as radioligand. In short, it runs like this: as §1
The target of the next test is Mu-type opioid receptor (Rattus norvegicus, UniProt P33535). In words: Relative affinity against Opioid receptor mu 1 in thalamus using [3H]DAMGO as radioligand. It counts as tissue-based. In short, it runs like this:
as §1

Another test addresses D(1A) dopamine receptor (Rattus norvegicus, UniProt P18901). In words: Relative affinity for Dopamine receptor D1 in striatum using [3H]SCH-23390. It counts as tissue-based. Summed up: as §1

Some results are limits rather than exact numbers.

Sequence of Sodium-dependent dopamine transporter (P23977 whole entry): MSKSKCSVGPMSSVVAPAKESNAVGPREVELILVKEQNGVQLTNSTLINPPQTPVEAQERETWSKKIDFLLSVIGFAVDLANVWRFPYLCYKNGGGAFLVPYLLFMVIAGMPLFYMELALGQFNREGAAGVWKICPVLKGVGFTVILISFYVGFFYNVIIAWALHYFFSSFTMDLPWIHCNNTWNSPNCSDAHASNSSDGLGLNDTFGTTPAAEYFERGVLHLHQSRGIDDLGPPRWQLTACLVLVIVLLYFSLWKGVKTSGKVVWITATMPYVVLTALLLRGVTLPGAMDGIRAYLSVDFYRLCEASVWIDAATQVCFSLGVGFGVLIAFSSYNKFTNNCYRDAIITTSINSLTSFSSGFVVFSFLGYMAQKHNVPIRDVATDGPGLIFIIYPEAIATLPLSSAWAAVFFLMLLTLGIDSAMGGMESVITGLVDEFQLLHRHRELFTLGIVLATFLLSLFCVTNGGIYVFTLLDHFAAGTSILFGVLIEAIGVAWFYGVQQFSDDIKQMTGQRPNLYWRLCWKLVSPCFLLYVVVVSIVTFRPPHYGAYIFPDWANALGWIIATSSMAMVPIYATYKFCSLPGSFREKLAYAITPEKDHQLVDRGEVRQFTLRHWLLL
Sequence of D(3) dopamine receptor (P19020 whole entry): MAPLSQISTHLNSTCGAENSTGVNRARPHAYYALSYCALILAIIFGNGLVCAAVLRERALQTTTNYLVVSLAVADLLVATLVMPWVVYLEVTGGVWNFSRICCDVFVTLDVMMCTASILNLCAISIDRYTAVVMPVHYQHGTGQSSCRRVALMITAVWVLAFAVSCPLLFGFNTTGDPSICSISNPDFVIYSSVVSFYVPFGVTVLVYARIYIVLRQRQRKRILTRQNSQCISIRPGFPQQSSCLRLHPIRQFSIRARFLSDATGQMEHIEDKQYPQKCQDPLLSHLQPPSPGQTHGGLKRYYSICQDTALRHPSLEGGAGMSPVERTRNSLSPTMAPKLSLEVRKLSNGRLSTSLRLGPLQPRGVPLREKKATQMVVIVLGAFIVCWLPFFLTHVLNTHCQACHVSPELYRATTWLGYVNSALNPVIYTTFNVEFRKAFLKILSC
Sequence of Sodium-dependent serotonin transporter (P31652 whole entry): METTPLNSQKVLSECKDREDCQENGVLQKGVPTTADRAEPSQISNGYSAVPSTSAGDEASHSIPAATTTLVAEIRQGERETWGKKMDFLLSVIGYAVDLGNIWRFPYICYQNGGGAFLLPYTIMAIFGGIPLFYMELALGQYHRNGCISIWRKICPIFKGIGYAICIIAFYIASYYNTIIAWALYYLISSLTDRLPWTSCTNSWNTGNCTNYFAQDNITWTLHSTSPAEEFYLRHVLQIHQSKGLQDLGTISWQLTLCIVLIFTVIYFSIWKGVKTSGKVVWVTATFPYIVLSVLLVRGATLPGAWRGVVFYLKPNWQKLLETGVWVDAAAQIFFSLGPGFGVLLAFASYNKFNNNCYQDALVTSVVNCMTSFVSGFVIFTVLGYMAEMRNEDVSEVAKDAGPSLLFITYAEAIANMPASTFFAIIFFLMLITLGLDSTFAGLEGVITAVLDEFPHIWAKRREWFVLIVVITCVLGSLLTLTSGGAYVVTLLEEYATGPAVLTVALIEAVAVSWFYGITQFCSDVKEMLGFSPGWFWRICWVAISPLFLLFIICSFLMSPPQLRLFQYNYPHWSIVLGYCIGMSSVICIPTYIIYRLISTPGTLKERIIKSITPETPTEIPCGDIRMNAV
Sequence of Kappa-type opioid receptor (P34975 whole entry): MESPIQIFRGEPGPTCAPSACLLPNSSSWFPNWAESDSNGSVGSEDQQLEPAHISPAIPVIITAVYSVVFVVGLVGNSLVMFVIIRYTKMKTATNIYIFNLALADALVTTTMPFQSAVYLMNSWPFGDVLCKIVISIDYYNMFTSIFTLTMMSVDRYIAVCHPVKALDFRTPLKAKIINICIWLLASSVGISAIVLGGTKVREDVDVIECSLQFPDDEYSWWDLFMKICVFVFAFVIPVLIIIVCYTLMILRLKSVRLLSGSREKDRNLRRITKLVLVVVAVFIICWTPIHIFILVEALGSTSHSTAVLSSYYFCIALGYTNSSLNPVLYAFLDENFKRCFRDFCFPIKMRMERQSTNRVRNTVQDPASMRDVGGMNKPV
Sequence of D(2) dopamine receptor (P61169 whole entry): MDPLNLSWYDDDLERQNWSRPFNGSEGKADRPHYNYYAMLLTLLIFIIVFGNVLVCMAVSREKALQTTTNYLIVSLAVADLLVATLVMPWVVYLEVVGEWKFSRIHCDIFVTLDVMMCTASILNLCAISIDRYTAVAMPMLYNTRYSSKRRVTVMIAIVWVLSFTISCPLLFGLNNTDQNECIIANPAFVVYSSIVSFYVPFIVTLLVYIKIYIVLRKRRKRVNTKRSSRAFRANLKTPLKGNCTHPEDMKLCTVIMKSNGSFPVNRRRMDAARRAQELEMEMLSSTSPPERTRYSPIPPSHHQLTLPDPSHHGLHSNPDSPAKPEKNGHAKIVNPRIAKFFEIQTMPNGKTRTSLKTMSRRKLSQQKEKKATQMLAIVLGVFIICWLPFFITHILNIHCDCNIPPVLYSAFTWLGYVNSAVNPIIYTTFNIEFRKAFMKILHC
Sequence of Mu-type opioid receptor (P33535 whole entry): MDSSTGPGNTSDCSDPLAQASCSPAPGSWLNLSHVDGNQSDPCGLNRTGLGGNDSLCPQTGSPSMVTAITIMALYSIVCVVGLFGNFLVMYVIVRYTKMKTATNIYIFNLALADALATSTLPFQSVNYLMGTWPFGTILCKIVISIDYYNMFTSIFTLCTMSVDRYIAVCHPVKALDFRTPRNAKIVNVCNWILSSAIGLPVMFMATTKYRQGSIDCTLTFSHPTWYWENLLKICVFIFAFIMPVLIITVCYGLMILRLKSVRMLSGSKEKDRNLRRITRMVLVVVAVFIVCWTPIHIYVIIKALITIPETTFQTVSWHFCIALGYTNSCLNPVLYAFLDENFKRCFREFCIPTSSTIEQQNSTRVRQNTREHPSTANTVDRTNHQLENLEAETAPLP
Sequence of D(1A) dopamine receptor (P18901 whole entry): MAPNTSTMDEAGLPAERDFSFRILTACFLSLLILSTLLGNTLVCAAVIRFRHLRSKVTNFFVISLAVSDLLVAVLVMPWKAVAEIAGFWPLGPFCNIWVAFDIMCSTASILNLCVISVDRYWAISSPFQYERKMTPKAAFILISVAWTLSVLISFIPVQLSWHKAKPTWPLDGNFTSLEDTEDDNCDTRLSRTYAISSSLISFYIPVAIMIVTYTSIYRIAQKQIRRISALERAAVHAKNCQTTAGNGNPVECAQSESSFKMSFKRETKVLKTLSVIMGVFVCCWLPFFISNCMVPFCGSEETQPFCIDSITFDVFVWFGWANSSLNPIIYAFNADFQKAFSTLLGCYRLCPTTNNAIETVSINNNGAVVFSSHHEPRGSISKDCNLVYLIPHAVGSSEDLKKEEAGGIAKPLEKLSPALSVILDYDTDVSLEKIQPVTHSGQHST

For the compound `CCN1CCc2c(sc3ccccc23)C(c2cccc(Br)c2)C1` (stereo not drawn), the IC50 (in general, the point on the concentration scale where inhibition reaches its midpoint) on D(2) dopamine receptor came out at 3.5 µM; in test [1], 0.21 µM; at D(3) dopamine receptor, 2 µM; on Glutamate NMDA receptor, 46.6 µM; in test [2] it was 12.5 µM; in test [3], 4.3 µM. The concentration for half-maximal inhibition (IC50) at Mu-type opioid receptor and against D(1A) dopamine receptor was 5 µM throughout.
For `CCN1CCc2c(sc3ccccc23)C(c2ccccc2)C1` (stereo not drawn), the IC50 was 5 µM on D(2) dopamine receptor; 0.14 µM in test [1]; 0.6 µM at D(3) dopamine receptor; 42 µM on Glutamate NMDA receptor; 1.3 µM in test [2]; 0.3 µM in test [3]. Moreover, the IC50 at Mu-type opioid receptor stood at 2.2 µM; at D(1A) dopamine receptor it was 3 µM.
As for `CN1CCc2c([nH]c3ccccc23)C(c2ccccc2)C1` (stereo not drawn), the IC50 was 27.2 µM on D(2) dopamine receptor; 0.18 µM in test [1]; 4.2 µM at D(3) dopamine receptor; 21.2 µM in test [2]; 0.19 µM in test [3]; 3.1 µM on Mu-type opioid receptor. For the same compound, on D(1A) dopamine receptor, half-maximal inhibition (IC50) was put at 20 µM.
Regarding `CCN1CCc2c(sc3ccccc23)C(c2ccc(Cl)c(Cl)c2)C1` (stereo not drawn), the IC50 was 5 µM at D(2) dopamine receptor; 0.25 µM in test [1]; 2 µM at D(3) dopamine receptor; 81 µM at Glutamate NMDA receptor; 15.9 µM in test [2]; 1.2 µM in test [3]. Besides, the IC50 at Mu-type opioid receptor stood at 54.5 µM; at D(1A) dopamine receptor, 70 µM.
With `CCN1CCc2c(sc3ccccc23)C(c2cccc([N+](=O)[O-])c2)C1` (stereo not drawn), the half-maximal inhibitory concentration (IC50) was determined as 3.1 µM at D(2) dopamine receptor; 0.25 µM in test [1]; 0.6 µM on D(3) dopamine receptor; 32 µM at Glutamate NMDA receptor; 16.2 µM in test [2]; 1.1 µM in test [3]. The half-inhibitory concentration (IC50) is 3.1 µM on Mu-type opioid receptor and 5 µM against D(1A) dopamine receptor.
Turning to `COc1cc2c(cc1OC)C(c1ccccc1)CN(C)CC2` (stereo not drawn), the 50% inhibitory concentration (IC50) against D(1A) dopamine receptor was found to be 0.491 µM.
Take `CC[C@@H]1CC2C[C@@H]3c4[nH]c5ccc(O)cc5c4CCN(C2)C13`: the IC50 at D(2) dopamine receptor is over 10 µM; at D(3) dopamine receptor, over 10 µM; at Glutamate NMDA receptor it was 31.4 µM; in test [2] it was 4.24 µM; in test [3], 0.04 µM; on Mu-type opioid receptor it was 0.16 µM. Also, the half-inhibitory concentration (IC50) against D(1A) dopamine receptor was over 10 µM.
Regarding `CC[C@H]1C[C@@H]2C[C@H]3c4[nH]c5ccc(OC)cc5c4CCN(C2)[C@@H]13` [IBOGAINE], the half-inhibitory concentration (IC50) on D(2) dopamine receptor is over 10 µM; in test [1] it was 4.11 µM; on D(3) dopamine receptor, over 10 µM; on Glutamate NMDA receptor, 5.2 µM; in test [3], 0.59 µM; on D(1A) dopamine receptor, over 10 µM.
